Measurements from ChEMBL document CHEMBL1143250, “Synthesis and bioevaluation of 22-hydroxyacuminatine analogs” (Bioorg Med Chem Lett, 2008).
Values after ≈ are worked out from the molar mass of the structure shown. Active and inactive are the calls of the source. The calls are words filed in the database; no cut-off is given here.

Experiments:
DU-145 [1] = test: Antiproliferative activity against human DU145 cells after 96 hrs; type: functional, cell-based; details: DU-145, 96 h
Procedure, shortened: (§1)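 Cytostatic growth-inhibition assay: cells were exposed to compound for 96 h. The IC50 is the concentration giving 50% inhibition of cell growth. Compounds were dissolved in DMSO, and the top concentration was capped by the final DMSO level in the mixture. Compounds showing no inhibition up to the highest concentration tested were scored not active.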

[2] = Antiproliferative activity against human MIA PaCa cells after 96 hrs; type: functional, cell-based; procedure, shortened: as §1
HT-29 [3] = test: Antiproliferative activity against human HT29 cells at 2 uM after 96 hrs; type: functional, cell-based; procedure, shortened: as §1
DU-145 [4] = test: Antiproliferative activity against human DU145 cells at 2 uM after 96 hrs; type: functional, cell-based; procedure, shortened: as §1
PaCa = test: Antiproliferative activity against human MIA PaCa cells at 2 uM after 96 hrs; type: functional, cell-based; procedure, shortened: as §1
P388 = test: Cytotoxicity against mouse P388 cells; type: functional; details: read-out: ED50 (the source's name)
KB = test: Cytotoxicity against human KB cells; type: functional; details: read-out: ED50 (the source's name)
HT-29 [5] = test: Antiproliferative activity against human HT29 cells after 96 hrs; type: functional, cell-based; details: HT-29, 96 h; procedure, shortened: as §1

IC50 (DU-145 [1]) | IC50 (HT-29 [5]) | SMILES | IC50 [2] | Activity (HT-29 [3]) | Activity (DU-145 [4]) | Activity (PaCa) | EC50 (P388) | EC50 (KB)
1.81 µM |  | CCc1c2c(nc3ccc(OC)cc13)-c1cc3c(CO)cccc3c(=O)n1C2 | 0.81 µM | inactive |  |  |  | 
 |  | O=c1c2cccc(CO)c2cc2n1Cc1cc3cc(Cl)ccc3nc1-2 | 1.7 µM | inactive | inactive |  |  | 
 |  | CCc1c2c(nc3ccc(C)cc13)-c1cc3c(CO)cccc3c(=O)n1C2 | 1.14 µM | inactive | inactive |  |  | 
 |  | COC(=O)c1cccc2c(=O)n3c(cc12)-c1nc2ccc(C)cc2c(CCl)c1C3 | 1.35 µM | inactive | inactive |  |  | 
 |  | CCc1c2c(nc3ccc(OC)cc13)-c1cc3c(C(=O)OC)cccc3c(=O)n1C2 |  | inactive | inactive | inactive |  | 
1.69 µM |  | CCc1c2c(nc3ccc(Cl)cc13)-c1cc3c(CO)cccc3c(=O)n1C2 | 0.81 µM | inactive |  |  |  | 
 |  | CCc1c2c(nc3ccc(C)cc13)-c1cc3c(C(=O)OC)cccc3c(=O)n1C2 | 1.81 µM | inactive | inactive |  |  | 
 |  | CCc1c2c(nc3ccc(Cl)cc13)-c1cc3c(C(=O)OC)cccc3c(=O)n1C2 | 1.5 µM | inactive | inactive |  |  | 
 |  | COC(=O)c1cccc2c(=O)n3c(cc12)-c1nc2ccccc2cc1C3 | 1.01 µM | inactive | inactive |  |  | 
 |  | O=c1c2cccc(CO)c2cc2n1Cc1cc3ccccc3nc1-2 | 1.01 µM | inactive | inactive |  | 1.32 µg/mL (≈ 4.2 µM) | 0.61 µg/mL (≈ 1.94 µM)
 |  | COC(=O)c1cccc2c(=O)n3c(cc12)-c1nc2ccc(OC)cc2c(C)c1C3 | 1.99 µM | inactive | inactive |  |  | 
 |  | CCc1c2c(nc3cc4c(cc13)OCCO4)-c1cc3c(C(=O)OC)cccc3c(=O)n1C2 | 1.4 µM | inactive | inactive |  |  | 
0.004 µM | 0.012 µM | CCc1c2c(nc3ccc(O)cc13)-c1cc3c(c(=O)n1C2)COC(=O)[C@]3(O)CC [7-ETHYL-10-HYDROXYCAMPTOTHECIN] | 0.006 µM |  |  |  |  | 
